Laboratory results published in ChEMBL document CHEMBL3576759, “Antineoplastic agents. 599. Total synthesis of dolastatin 16” (2015).
Values after ≈ are worked out from the molar mass of the structure shown.

Legend:
NCI-H460 [1] = test: Growth inhibition of human NCI-H460 cells using DMSO as solvent after 48 hrs by sulforhodamine B assay; format: functional
Procedure, shortened: (§1)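 NCI-standard SRB protocol. Cells in RPMI1640 with 5% fetal bovine serum were seeded in 96-well plates and held 24 h before serial compound dilutions were added. After 48 h, cells were fixed with trichloroacetic acid, stained with sulforhodamine B and read by optical density. GI50 is the concentration giving 50% reduction in net protein increase.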

SF-268 [2] = test: Growth inhibition of human SF268 cells using DMSO as solvent after 48 hrs by sulforhodamine B assay; format: functional; procedure, shortened: as §1
[3] = Growth inhibition of human KM20L2 cells using DMSO as solvent after 48 hrs by sulforhodamine B assay; format: functional, KM-20L2; procedure, shortened: as §1
DU-145 [4] = test: Growth inhibition of human DU145 cells using DMSO as solvent after 48 hrs by sulforhodamine B assay; format: functional; procedure, shortened: as §1
MCF7 [5] = test: Growth inhibition of human MCF7 cells using DMSO as solvent after 48 hrs by sulforhodamine B assay; format: functional; procedure, shortened: as §1
[6] = Growth inhibition of human BxPC3 cells using DMSO as solvent after 48 hrs by sulforhodamine B assay; format: functional, BXPC-3; procedure, shortened: as §1
SF-268 [7] = test: Growth inhibition of human SF268 cells using MeOH as solvent after 48 hrs by sulforhodamine B assay; format: functional; conditions: SF-268, 48 h; procedure, shortened: as §1
NCI-H460 [8] = test: Growth inhibition of human NCI-H460 cells using MeOH as solvent after 48 hrs by sulforhodamine B assay; format: functional; conditions: NCI-H460, 48 h; procedure, shortened: as §1
MCF7 [9] = test: Growth inhibition of human MCF7 cells using MeOH as solvent after 48 hrs by sulforhodamine B assay; format: functional; conditions: MCF7, 48 h; procedure, shortened: as §1
[10] = Growth inhibition of human BxPC3 cells using MeOH as solvent after 48 hrs by sulforhodamine B assay; format: functional; conditions: BXPC-3, 48 h; procedure, shortened: as §1
DU-145 [11] = test: Growth inhibition of human DU145 cells using MeOH as solvent after 48 hrs by sulforhodamine B assay; format: functional; conditions: DU-145, 48 h; procedure, shortened: as §1
[12] = Growth inhibition of human KM20L2 cells using MeOH as solvent after 48 hrs by sulforhodamine B assay; format: functional; conditions: KM-20L2, 48 h; procedure, shortened: as §1

| SMILES | GI50 (NCI-H460 [1]) [mg/L] | GI50 (SF-268 [2]) [mg/L] | GI50 [3] [mg/L] | GI50 (DU-145 [4]) [mg/L] | GI50 (MCF7 [5]) [mg/L] | GI50 [6] [mg/L] | GI50 (SF-268 [7]) [mg/L] | GI50 (NCI-H460 [8]) [mg/L] | GI50 (MCF7 [9]) [mg/L] | GI50 [10] [mg/L] | GI50 (DU-145 [11]) [mg/L] | GI50 [12] [mg/L] |
| --- | --- | --- | --- | --- | --- | --- | --- | --- | --- | --- | --- | --- |
| CC(C)[C@H]1NC(=O)[C@@H]2CCCN2C(=O)[C@H]([C@H](C)Cc2ccccc2)NC(=O)[C@@H]2CCCN2C(=O)[C@@H](C(C)C)N(C)C(=O)[C@@H](C(C)C)OC(=O)[C@@H]2CCCN2C(=O)[C@H](C)OC(=O)[C@@H]1C (stereo in doubt) | 0.27 (≈ 0.307 µM) | 0.016 (≈ 0.0182 µM) | 0.013 (≈ 0.0148 µM) | 0.009 (≈ 0.0102 µM) | 0.027 (≈ 0.0307 µM) | 0.05 (≈ 0.0569 µM) | – | – | – | – | – | – |
| CC(C)[C@H]1NC(=O)[C@@H]2CCCN2C(=O)[C@H]([C@H](C)Cc2ccccc2)NC(=O)[C@@H]2CCCN2C(=O)[C@@H](C(C)C)N(C)C(=O)[C@@H](C(C)C)OC(=O)[C@@H]2CCCN2C(=O)[C@H](C)OC(=O)[C@@H]1C (stereo in doubt; 1) | >10 | >10 | >10 | >10 | >10 | >10 | > 10 | > 10 | > 10 | > 10 | > 10 | > 10 |
